Screens as filed in PubChem.
An excerpt weighted towards active compounds, which were near 4.5% of everything screened.
TAAR1 agonist: human TAAR1 agonism; activation, % at 3 µM; Q96RJ0; 0.99% of 360,000 active; CHO RD-HGA16 TAAR1, Fluo-8 calcium fluorescence; vehicle wells 0%, saturating PEA agonist 100%; AID 624467;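 active = activation above the mean activation of all test compounds in the run plus 3 SD, cut at about 38% in these data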
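Test system: RD-HGA16 (CHO) cells co-expressing Gα16 and hTAAR1; dosing: one-point dosing at 3 µM (nominal); timing: 17-24 h seeding, 75 min 37 °C dye, 30 min RT; signal: kinetic Fluo-8 calcium fluorescence; read-out basis: % activation relative to PEA EC100 response; controls: DMSO and PEA EC100; replicates: n 1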
OX1R antag-1: antagonists of human orexin 1 receptor (OX1R) | OX1R-expressing cells, FRET antagonist read-out | inhibition, % at 6.6 µM | 1.8% of 330,000 active | AID 485270; in the data active = inhibition mostly above about 38%, no sharp cut-off; inactive = mostly below about 40%
Target sequence (O43613 whole entry, looked up): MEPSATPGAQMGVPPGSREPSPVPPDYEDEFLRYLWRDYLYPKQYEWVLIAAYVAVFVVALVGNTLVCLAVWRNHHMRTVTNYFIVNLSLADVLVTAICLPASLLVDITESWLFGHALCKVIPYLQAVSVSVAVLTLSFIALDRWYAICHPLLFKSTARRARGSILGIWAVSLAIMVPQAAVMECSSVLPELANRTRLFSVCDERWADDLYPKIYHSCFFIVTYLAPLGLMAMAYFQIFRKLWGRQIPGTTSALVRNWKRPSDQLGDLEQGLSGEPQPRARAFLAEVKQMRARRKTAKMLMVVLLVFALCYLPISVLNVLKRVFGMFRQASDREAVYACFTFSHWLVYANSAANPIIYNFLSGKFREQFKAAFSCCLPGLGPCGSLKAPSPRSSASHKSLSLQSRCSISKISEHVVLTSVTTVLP
GPR7 antag: blocks human GPR7 receptor signaling. P48145. GPR7-expressing cells, fluorescence antagonist assay. inhibition, % at 4.4 µM. 1.1% of 290,000 active. AID 1861; in the data active = inhibition above about 16%, passing the limit was not always enough;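 also: cells stimulated with the agonist NPW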
OX1R antag-2: blocks the human orexin 1 receptor. O43613. inhibition, % at 5 µM. 0.43% of 330,000 active. CHO/OX1R cells, Fluo-8 calcium fluorescence, orexin A. AID 434989;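 active = inhibition above its plate's threshold, mean inhibition of all tested compounds on the plate plus 3 SD, cut at about 37% in these data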
TAAR1 antag: human TAAR1 antagonism | AID 624466 | inhibition, % at 3 µM | Q96RJ0 | 1.5% of 360,000 active | CHO RD-HGA16 TAAR1, Fluo-8 calcium fluorescence, antagonist;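 active = inhibition above a per-plate cutoff, the mean inhibition of test compounds on that plate plus 3 SD, cut at about 49% in these data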
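System: CHO RD-HGA16 cells bearing hTAAR1. Reagent: EC80 β-phenethylamine stimulus. Schedule: seeding 17-24 h prior, 75-min 37 °C, 30-min RT dye loading. Signal: Fluo-8 intracellular calcium dye fluorescence, real-time kinetic reads. Read-out: % inhibition from peak post-agonist over basal fluorescence ratio. Benchmarks: vehicle wells and EC80 agonist wells. Replicates: n of 1.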
CHO parental Ca: signal in parental CHO cells, OX1R antagonist counter-screen. parental CHO-K1, ATP-induced calcium, Fluo-8 fluorescence. inhibition, % at 5.6 µM. 0.63% of 330,000 active. AID 463079;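 active = inhibition above that plate's mean sample inhibition plus 3 SD, cut at about 26% in these data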
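material = parental CHO cells | also added = ATP as calcium-mobilizing challenge | dosing = single point at 5.6 µM | detection = intracellular calcium via Fluo-8 no-wash fluorescent dye | read-out = % inhibition | benchmarks = low control ATP plus DMSO, high control DMSO only | repeats = one well per compound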
OX1R HTRF confirm: OX1R (human) antagonism, HTRF confirmed. shares compounds with OX1R antag-1. OX1R-expressing cells, HTRF antagonist assay. inhibition, % at 6.6 µM. 49% of 1,800 active. AID 492964; in the data active = inhibition above about 55%;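 also: CHO cells expressing OX1R stimulated with orexin A at about EC80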
CHO-K1 HTRF: counter-screen for OX1R antagonists: effect in parental CHO-K1 cells; shares compounds with OX1R antag-1; HTRF counterscreen; inhibition, % at 6.6 µM; 48% of 1,800 active; AID 493232; in the data active = inhibition above about 17%
Numbers stand for hits; 0 = inactive; - = not tested or not shown.

SMILES	TAAR1 agonist	OX1R antag-1	GPR7 antag	OX1R antag-2	TAAR1 antag	CHO parental Ca	OX1R HTRF confirm	CHO-K1 HTRF
CNc1ccc(/C=C(\CCC(=O)O)c2nc3ccccc3s2)cc1[N+](=O)[O-]	0	87.4	0	0	0	0	0	0
O=C(CCS(=O)(=O)c1cccc2nsnc12)N1CCN(C(=O)c2ccco2)CC1	0	91	0	0	0	0	0	53
CC(=O)N(C(C)=O)N1C(=O)c2cccc3c(N4CCOCC4)ccc(c23)C1=O	0	119	0	0	0	0	0	40
COCCOC(=O)C1=C(C)NC(C)=C(C(=O)OCCOC)C1/C=C/c1ccccc1OC	0	78	0	0	0	0	0	0
Cn1c(NC(=O)c2cccc(Cn3cc(Cl)cn3)c2)nc2ccccc21	0	0	0	0	0	0	-	-
CCC1OC(C)Cc2[nH][nH]c(=O)c21 (stereo not drawn)	0	-	-	-	0	-	-	-
COc1ccc(-n2nc([N+](=O)[O-])c(=NCc3cccnc3)n2O)cc1	0	123	0	0	0	0	61	78
Cc1cccc(NC(=O)c2ccc([N+](=O)[O-])o2)n1	0	97	0	0	0	0	0	64
OCc1ccccc1CNCc1ccccc1	0	0	0	0	0	0	-	-
COc1ccccc1NC1=C(Cl)C(=O)N(c2ccccc2)C1=O	0	0	0	0	0	0	-	-
O=C(COC(=O)c1ccc([N+](=O)[O-])s1)NC(c1ccccc1)c1ccccc1	0	0	0	0	0	0	-	-
O=C(C1CCCN(S(=O)(=O)c2ccccc2[N+](=O)[O-])C1)N1CCCC1 (stereo not drawn)	0	122.2	0	0	0	0	0	0
Nc1nc2n(n1)C(c1ccccc1)CC(c1ccc(F)cc1)N2 (stereo not drawn)	0	0	0	0	0	0	-	-
COC(=O)c1sc(NC(=O)c2ccc([N+](=O)[O-])o2)c(C#N)c1C	0	92	0	0	0	0	64	30
CCN(Cc1ccccc1)S(=O)(=O)c1ccccc1Br	0	0	-	0	0	0	-	-
O=C(CSc1ncn[nH]1)Nc1c(Br)cc([N+](=O)[O-])cc1Br	0	96	0	0	0	0	0	45
Cc1cc(C)c(C)c(SCC(=O)Nc2oc(C)c3c(C)n[nH]c(=O)c23)c1C	0	0	-	0	0	0	-	-
C=CCOc1c(CNc2ccc3[nH]c(=O)[nH]c3c2)cccc1OC	0	0	0	0	0	0	-	-
COc1ccc(C(=O)Nc2nc(-c3cccs3)cs2)cc1	0	90	0	0	0	0	65	20
COc1cccc2cc(-c3cn4ccc(C)cc4n3)c(=O)oc12	0	86	0	0	0	0	91	0
CCOc1ccc(NC(=O)C2CC(=O)N(CC)C(=Nc3ccc4c(c3)OCO4)S2)cc1 (stereo not drawn)	0	0	0	0	0	0	-	-
Cc1sc2nc3n(c(=O)c2c1C)CCCCC3	0	0	0	0	0	0	-	-
COc1ccccc1-c1cc(NC=O)c2ncc(-c3cccc(C(=O)N(C)C)c3)n2c1	0	-	-	-	0	-	-	-
Cc1ccc(CNC(=O)c2ccc([N+](=O)[O-])o2)cc1	0	78	0	0	0	0	0	33
O=C1CCCC(O)=C1N=Nc1ccc2c(c1)OCO2	0	81	0	0	0	0	0	58
SMILES	TAAR1 agonist	OX1R antag-1	GPR7 antag	OX1R antag-2	TAAR1 antag	CHO parental Ca	OX1R HTRF confirm	CHO-K1 HTRF
C/C=N/NC(=O)c1cc(Br)ccc1O	0	77	0	0	0	0	0	0
CCC(=O)N1CCC2(CC1)Oc1ccc(F)cc1C(=O)C21CC(c2cccnc2)=NO1 (stereo not drawn)	0	78	-	0	0	0	0	0
CC(C)=NNc1nc2c(c(=O)[nH]c(=O)n2C)n1CCCc1ccccc1	0	0	0	0	0	0	-	-
CCN(Cc1ccccc1)C(=O)COC(=O)c1cc(S(=O)(=O)Nc2c(C)n(C)n(-c3ccccc3)c2=O)ccc1C	0	81	0	0	0	0	74	0
CC(=O)Nc1ccc(NC(=O)C2CCCN2S(=O)(=O)c2cccc3nsnc23)cc1 (stereo not drawn)	0	80	0	0	0	0	62	36
CCC(C)c1ccccc1NC(=O)c1cccc(-n2cnnn2)c1 (stereo not drawn)	0	0	-	0	0	0	-	-
O=c1[nH]c(=O)n(Cc2ccc(Oc3ccccc3)cc2)cc1Br	0	0	0	0	0	0	-	-
CN(C)c1ccc(C(=O)N2CCC2(C)C(=O)O)cc1 (stereo not drawn)	0	-	-	-	0	-	-	-
COc1ccc(C(=O)Nc2ccc3ccccc3n2)cc1OC	0	77	0	0	0	0	78	0
COC(=O)c1sccc1NC(=O)Nc1cccc(C(C)=O)c1	0	82	0	0	0	0	67	0
Cc1[nH]n(-c2ccccc2)c(=O)c1/C=N/Nc1nncc(-c2ccccc2)n1	0	80	0	0	0	0	0	0
S=c1[nH]nc(Cc2sc(-c3ccccc3)nc2-c2ccccc2)o1	0	78	0	0	0	0	0	22
COc1ccc(/C=c2\s/c(=C/C(=O)c3ccc(C)cc3)[nH]c2=O)cc1OC	0	82	0	0	0	0	84	19
CCN1CCN(C(=O)c2ccc3nc(-c4ccccc4)c(-c4ccccc4)nc3c2)CC1	0	0	0	0	0	0	-	-
O=C(NC1CCCCC1)C1CC(=O)N(c2cccc([N+](=O)[O-])c2)C1 (stereo not drawn)	0	88	0	0	0	0	0	0
COc1ccc(N2CCN(C(c3ccccc3OC)c3nnnn3C3CCCC3)CC2)cc1 (stereo not drawn)	0	-	0	-	0	-	-	-
O=C(NCC1CCCO1)c1ccc2c(c1)S(=O)(=O)c1ccccc1C2=O (stereo not drawn)	0	81	-	0	0	0	61	63
CN(Cc1nccn1C)C(=O)C1CCC(=O)N(Cc2cccc(C(F)(F)F)c2)C1 (stereo not drawn)	0	0	0	0	0	0	-	-
CCCCNC(=O)C1c2ccccc2OCC(=O)N1CCc1c[nH]c2ccccc12 (stereo not drawn)	0	-	-	-	0	-	-	-
CCCCOCCCNC(=O)C[C@@H]1C[C@@]2(C(=O)OC)CC(C)(C)CC=C2N(CCc2ccc(OC)c(OC)c2)C1=O	0	-	-	-	0	-	-	-
COC(=O)[C@]12C[C@H](CC(=O)N3CCOCC3)C(=O)N(Cc3ccccc3)C1=C[C@H](C(C)(C)C)O[C@@H]2C	0	-	-	-	0	-	-	-
O=[N+]([O-])c1ccc(Sc2nc3ccccc3[nH]2)c(Cl)c1	0	-	-	-	0	-	-	-
CNC1=C(N(C(C)=O)c2ccc(Br)cc2)C(=O)c2ccccc2C1=O	0	105	0	0	0	0	55	97
CCOc1ccc(-c2c(C(=O)N/N=C/c3cccnc3)nnn2-c2nonc2N)cc1	0	0	0	0	0	0	-	-
CCCOc1ncnc2c1[nH]c1ccc(OC)cc12	0	0	0	0	0	0	-	-
